Each block holds one compound with its values, some of them ahead of it.
Experiments:
Rhesus monkey [1] = assay: AUC in rhesus monkey; type: ADME, organism-based, Macaca mulatta, Plasma; settings: in vivo
[2] = Central volume of distribution in rhesus monkey; type: ADME, organism-based, Macaca mulatta; settings: in vivo, read-out: Vc
[3] = Cmax in rhesus monkey; type: ADME, organism-based, Macaca mulatta; settings: in vivo
[4] = Volume of distribution at steady state in rhesus monkey; type: ADME, organism-based, Macaca mulatta; settings: in vivo, read-out: Vdss
[5] = Terminal phase half life in rhesus monkey; type: ADME, organism-based, Macaca mulatta; settings: in vivo
[6] = Oral bioavailability in rhesus monkey; type: ADME, organism-based, Macaca mulatta; settings: in vivo
[7] = Oral bioavailability in cynomolgus monkey; type: ADME, organism-based, Macaca fascicularis; settings: in vivo
[8] = Drug elimination in monkey urine after 30 days; type: ADME, organism-based, Macaca mulatta; settings: rhesus monkey, Activity
[9] = Oral bioavailability in rhesus monkey at 60 mg/kg; type: ADME, organism-based, Macaca mulatta; settings: in vivo
[10] = Oral bioavailability in mouse; type: ADME, organism-based; settings: in vivo
[11] = Oral bioavailability in human; type: ADME, organism-based; settings: in vivo
[12] = Biodistribution in rhesus monkey urine assessed as dose recovered unchanged at 33.3 mg/kg, po after 8 hrs; type: ADME, organism-based, Macaca mulatta; design: dose 33.3 mg/kg, route oral; settings: read-out: Drug uptake
How it was run: (§1)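 Monkeys were catheterized and dosed with 33.3 mg/kg by i.v. or oral route under anesthesia. Urine was collected in intervals over 0–8 h. Untreated urine was incubated 12 h at 37°C in acetate/phosphate buffer pH 5.8 and spiked with AZT internal standard. Unchanged drug was quantified by HPLC-UV at 266 nm against urine standard curves of 0.1–100 µg/ml.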

[13] = AUC in rhesus monkey at 33.3 mg/kg, iv; type: ADME, organism-based, Macaca mulatta; design: dose 33.3 mg/kg, route intravenous; settings: plasma
How it was run: (§2)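 Rhesus monkeys (three) got a single 33.3 mg/kg dose orally by gastric intubation in water, then i.v. in saline after a washout of at least 4 weeks. Animals were under ketamine/Telazol anesthesia. Femoral-vein blood was drawn at 0–24 h. Serum was acetonitrile-extracted with AZT internal standard and assayed by HPLC-UV at 266 nm. Parameters came from a simultaneous two-compartment fit weighted 1/(predicted)2. F was from AUCoral = F x AUCi.v.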

[14] = Central volume of distribution in rhesus monkey at 33.3 mg/kg, iv; type: ADME, organism-based, Macaca mulatta; design: dose 33.3 mg/kg, route intravenous; settings: in vivo, read-out: Vc; how it was run: as §2
[15] = Drug level in rhesus monkey cerebrospinal fluid at 33.3 mg/kg, iv after 2 hrs; type: ADME, organism-based, Macaca mulatta; design: dose 33.3 mg/kg, route intravenous; settings: read-out: Drug uptake
How it was run: (§3)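 Cerebrospinal fluid was drawn by cisternal or lumbar tap 1 and 2 h after a 33.3 mg/kg i.v. or oral dose in anesthetized rhesus monkeys. Samples were kept frozen at –70°C. AZT internal standard was added, and the sample was injected directly for HPLC-UV at 266 nm against water-based standards of 0.1–25 µg/ml.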

[16] = Mean residence time in rhesus monkey at 33.3 mg/kg, iv; type: ADME, organism-based, Macaca mulatta; design: dose 33.3 mg/kg, route intravenous; settings: in vivo; how it was run: as §2
[17] = Drug level in rhesus monkey cerebrospinal fluid at 33.3 mg/kg, po after 1 hr; type: ADME, organism-based, Macaca mulatta; design: dose 33.3 mg/kg, route oral; settings: read-out: Drug uptake; how it was run: as §3
[18] = Ratio of drug level in cerebrospinal fluid to plasma of rhesus monkey at 33.3 mg/kg, po after 2 hrs; type: ADME, organism-based, Macaca mulatta, CSF/Plasma; design: dose 33.3 mg/kg, route oral
How it was run: (§4)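 CSF was taken by cisternal or lumbar tap at 1 and 2 h after a 33.3 mg/kg i.v. or oral dose, along with femoral-vein serum. Both were quantified by HPLC-UV at 266 nm with AZT internal standard. The ratio was CSF concentration divided by serum concentration at the same time.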

Rhesus monkey [19] = assay: Drug elimination in rhesus monkey assessed as beta-dioxolane-thymine-glucuronide elimination at 33.3 mg/kg, iv; type: ADME, organism-based, Macaca mulatta; design: dose 33.3 mg/kg, route intravenous; settings: in vivo
How it was run: (§5)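 Glucuronide was estimated indirectly in 0–8 h urine after a 33.3 mg/kg i.v. or oral dose. Urine was treated with β-glucuronidase (500 U/ml, freshly prepared) in acetate/phosphate buffer pH 5.8 for 12 h at 37°C. Untreated urine served as the parallel sample. Glucuronide was taken as the difference in parent drug between the two samples by HPLC-UV. Its presence was screened by ESI MS/MS.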

[20] = Drug level in rhesus monkey cerebrospinal fluid at 33.3 mg/kg, iv after 1 hr; type: ADME, organism-based, Macaca mulatta; design: dose 33.3 mg/kg, route intravenous; settings: read-out: Drug uptake; how it was run: as §3
[21] = Ratio of drug level in cerebrospinal fluid to plasma of rhesus monkey at 33.3 mg/kg, po after 1 hr; type: ADME, organism-based, Macaca mulatta, CSF/Plasma; design: dose 33.3 mg/kg, route oral; how it was run: as §4
[22] = Ratio of drug level in cerebrospinal fluid to plasma of rhesus monkey at 33.3 mg/kg, iv after 1 hr; type: ADME, organism-based, Macaca mulatta, CSF/Plasma; design: dose 33.3 mg/kg, route intravenous; how it was run: as §4
[23] = Renal clearance in rhesus monkey at 33.3 mg/kg, iv; type: ADME, organism-based, Macaca mulatta, Kidney; design: dose 33.3 mg/kg, route intravenous; settings: in vivo, read-out: CL_renal (converted)
How it was run: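 Renal clearance was derived by fitting 0–8 h urinary excretion (HPLC-UV) to dXu/dt = Clrenal x Cp. Cp was the serum concentration predicted by the two-compartment serum fit, and the urine fit was unweighted. Dose was 33.3 mg/kg.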

[24] = AUC in rhesus monkey at 33.3 mg/kg, po; type: ADME, organism-based, Macaca mulatta; design: dose 33.3 mg/kg, route oral; settings: plasma; how it was run: as §2
[25] = Volume of distribution at steady state in rhesus monkey at 33.3 mg/kg, iv; type: ADME, organism-based, Macaca mulatta; design: dose 33.3 mg/kg, route intravenous; settings: in vivo, read-out: Vdss; how it was run: as §2
[26] = Systemic clearance in rhesus monkey at 33.3 mg/kg, iv; type: ADME, organism-based, Macaca mulatta; design: dose 33.3 mg/kg, route intravenous; settings: in vivo; how it was run: as §2
Rhesus monkey [27] = assay: Tlag in rhesus monkey at 33.3 mg/kg, po; settings: in vivo
[28] = Drug level in rhesus monkey cerebrospinal fluid at 33.3 mg/kg, po after 2 hrs; type: ADME, organism-based, Macaca mulatta; design: dose 33.3 mg/kg, route oral; settings: read-out: Drug uptake; how it was run: as §3
Rhesus monkey [29] = assay: Drug elimination in rhesus monkey assessed as beta-dioxolane-thymine-glucuronide elimination at 33.3 mg/kg, po; type: ADME, organism-based, Macaca mulatta; design: dose 33.3 mg/kg, route oral; settings: in vivo; how it was run: as §5
[30] = Oral bioavailability in rhesus monkey at 33.3 mg/kg; type: ADME, organism-based, Macaca mulatta; settings: in vivo; how it was run: as §2
[31] = Ratio of drug level in cerebrospinal fluid to plasma of rhesus monkey at 33.3 mg/kg, iv after 2 hrs; type: ADME, organism-based, Macaca mulatta, CSF/Plasma; design: dose 33.3 mg/kg, route intravenous; how it was run: as §4
[32] = Tmax in rhesus monkey at 33.3 mg/kg, po; type: ADME, organism-based, Macaca mulatta; design: dose 33.3 mg/kg, route oral; settings: in vivo
How it was run: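 Oral gastric-intubation dose of 33.3 mg/kg in water given to rhesus monkeys under ketamine/Telazol anesthesia. Serial femoral-vein serum was sampled from 0.25 to 24 h and assayed by reverse-phase HPLC-UV at 266 nm. Time of peak was taken from a two-compartment model fitted with an absorption lag.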

[33] = Cmax in rhesus monkey at 33.3 mg/kg, po; type: ADME, organism-based, Macaca mulatta; design: dose 33.3 mg/kg, route oral; settings: in vivo; how it was run: as §2
[34] = Terminal phase half life in rhesus monkey at 33.3 mg/kg, iv; type: ADME, organism-based, Macaca mulatta; design: dose 33.3 mg/kg, route intravenous; settings: in vivo; how it was run: as §2
[35] = Biodistribution in rhesus monkey urine assessed as dose recovered unchanged at 33.3 mg/kg, iv after 8 hrs; type: ADME, organism-based, Macaca mulatta; design: dose 33.3 mg/kg, route intravenous; settings: read-out: Drug uptake; how it was run: as §1
[36] = Mean residence time in rhesus monkey at 33.3 mg/kg, po; type: ADME, organism-based, Macaca mulatta; design: dose 33.3 mg/kg, route oral; settings: in vivo; how it was run: as §2

AUC (Rhesus monkey [1]): 197 µM·h
Vd [2]: 0.53 L/kg
Cmax [3]: 34.4 µM
Vd [4]: 0.53 L/kg
half-life [5]: 2.48 h
bioavailability [6]: 38%
Structure (SMILES): Nc1nc(=O)n([C@H]2CO[C@@H](CO)O2)cc1F

bioavailability [7]: 83%
dose excreted at 720 h [8]: < 50%
half-life [5]: 0.8 h
bioavailability [9]: 25%
bioavailability [10]: 100%
bioavailability [11]: 100%
Structure (SMILES): Cc1cn([C@H]2C=C[C@@H](CO)O2)c(=O)[nH]c1=O [STAVUDINE]

half-life [5]: 0.8 h
bioavailability [9]: 90%
Structure (SMILES): Cc1cn([C@H]2C[C@H](N=[N+]=[N-])[C@@H](CO)O2)c(=O)[nH]c1=O [ZIDOVUDINE]

dose excreted at 8 h [12]: 48%
AUC [13]: 416 µM·h
Vd [14]: 0.52 L/kg
concentration at 2 h [15]: 12.3 µM
MRT [16]: 2.88 h
concentration at 1 h [17]: 3.2 µM
Kp at 2 h [18]: 0.06
Drug uptake (Rhesus monkey [19]): 4%
concentration at 1 h [20]: 7.8 µM
Kp at 1 h [21]: 0.05
Kp at 1 h [22]: 0.09
CL renal [23]: 3 mL/min/kg
AUC [24]: 387 µM·h
Vd [25]: 1.02 L/kg
clearance [26]: 6 mL/min/kg
Tlag (Rhesus monkey [27]): 0.51 h
concentration at 2 h [28]: 4.2 µM
Drug uptake (Rhesus monkey [29]): 8%
bioavailability [30]: 95%
Kp at 2 h [31]: 0.18
Tmax [32]: 0.5 h
Cmax [33]: 105 µM
half-life [34]: 2.16 h
dose excreted at 8 h [35]: 40%
MRT [36]: 3.26 h
Structure (SMILES): Cc1cn([C@H]2CO[C@@H](CO)O2)c(=O)[nH]c1=O

bioavailability [6]: 30%
Structure (SMILES): Nc1nc(N)c2ncn([C@H]3CO[C@@H](CO)O3)c2n1 [AMDOXOVIR]

Cmax [3]: 50 µM
Structure (SMILES): Nc1nc2c(ncn2[C@H]2CO[C@@H](CO)O2)c(=O)[nH]1
